Test results reported in ChEMBL document CHEMBL1157620, “1-(Aryl)-6-[alkoxyalkyl]-3-azabicyclo[3.1.0]hexanes and 6-(aryl)-6-[alkoxyalkyl]-3-azabicyclo[3.1.0]hexanes: a new series of potent and selective triple reuptake inhibitors” (J Med Chem, 2010).

Biological target: Cytochrome P450 2C9 (Homo sapiens, UniProt P11712)
Assay: Inhibition of human CYP2C9 by fluorescence assay
Format: ADME
Conditions: not given
Summary of the method: (§1)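 Recombinant human P450 bactosomes (0.1 mg/mL) in 50 mM phosphate, pH 7.4. Test compound at 0.1-10 μM, preincubated 10 min at 37 °C with fluorogenic substrate: ethoxyresorufin 0.5 μM (1A2), FCA 50 μM (2C9), BMC 10 μM (2C19), MMC 10 μM (2D6).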

Sequence of Cytochrome P450 2C9 (P11712 whole entry): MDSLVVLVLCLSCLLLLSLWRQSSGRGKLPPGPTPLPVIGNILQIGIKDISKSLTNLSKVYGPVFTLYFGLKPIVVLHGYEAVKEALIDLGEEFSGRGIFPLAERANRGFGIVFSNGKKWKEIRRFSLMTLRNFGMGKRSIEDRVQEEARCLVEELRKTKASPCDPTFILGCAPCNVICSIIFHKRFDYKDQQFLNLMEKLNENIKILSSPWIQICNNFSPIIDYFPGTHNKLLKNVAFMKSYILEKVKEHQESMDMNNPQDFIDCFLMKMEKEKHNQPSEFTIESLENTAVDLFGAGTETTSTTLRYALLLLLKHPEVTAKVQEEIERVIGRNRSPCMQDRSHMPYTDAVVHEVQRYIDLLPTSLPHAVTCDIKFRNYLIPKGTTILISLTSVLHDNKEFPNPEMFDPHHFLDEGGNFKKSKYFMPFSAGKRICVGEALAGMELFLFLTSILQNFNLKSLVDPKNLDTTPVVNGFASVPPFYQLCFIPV

Compound	IC50
CCOC[C@H]1[C@@H]2CNC[C@@]21c1ccc(Cl)c(Cl)c1 (relative stereo)	> 9000 nM
COC[C@@H]1[C@H]2CNC[C@]21c1ccc2ccccc2c1 (stereo in doubt)	> 4000 nM
CC(C)OC[C@@H]1[C@H]2CNC[C@]21c1ccc(Cl)c(Cl)c1 (stereo in doubt)	> 8000 nM
Clc1ccc([C@@]23CNC[C@@H]2[C@H]3COCC2CC2)cc1Cl (stereo in doubt)	> 10000 nM

Test system: not listed separately
Assay: Volume of distribution in rat
Format: ADME, organism-based
Conditions: in vivo

Compound	Vd
Clc1ccc([C@@]23CNC[C@@H]2[C@H]3COCC2CC2)cc1Cl (stereo in doubt)	5.2 L/kg

Test system: Liver microsomes
Assay: (§2) Intrinsic clearance in rat liver microsomes assessed per gram of protein at 0.5 uM after 30 mins by HPLC-MS/MS analysis
Format: ADME, Microsome
Conditions: microsomes, 0.5 h, 0.5 µM
Summary of the method: (§3)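 Compound at 0.5 μM with rat or human liver microsomes (0.5 mg protein/mL), 50 mM phosphate, pH 7.4, 37 °C, started with NADPH. Sampled at 0-30 min, acetonitrile quench, HPLC-MS/MS. CLi from first-order elimination constant, scaled assuming 52.5 mg microsomal protein/g.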

Compound	CL
Clc1ccc([C@@]23CNC[C@@H]2[C@H]3COCC2CC2)cc1Cl (stereo in doubt)	2.6 mL/min/g

Test system: not listed separately
Assay: as §2
Format: ADME, Microsome
Conditions: liver microsomes
Summary of the method: as §3

Compound	CLint scaled at 0.5 µM
COC[C@@H]1[C@H]2CNC[C@]21c1ccc2ccccc2c1 (stereo in doubt)	3.9 mL/min/kg
CC(C)OC[C@@H]1[C@H]2CNC[C@]21c1ccc(Cl)c(Cl)c1 (stereo in doubt)	< 0.5 mL/min/kg

Biological target: Cytochrome P450 2D6 (Homo sapiens, UniProt P10635)
Assay: Inhibition of human […] by fluorescence assay
Format: ADME
Conditions: not given
Summary of the method: as §1

Sequence of Cytochrome P450 2D6 (P10635 whole entry): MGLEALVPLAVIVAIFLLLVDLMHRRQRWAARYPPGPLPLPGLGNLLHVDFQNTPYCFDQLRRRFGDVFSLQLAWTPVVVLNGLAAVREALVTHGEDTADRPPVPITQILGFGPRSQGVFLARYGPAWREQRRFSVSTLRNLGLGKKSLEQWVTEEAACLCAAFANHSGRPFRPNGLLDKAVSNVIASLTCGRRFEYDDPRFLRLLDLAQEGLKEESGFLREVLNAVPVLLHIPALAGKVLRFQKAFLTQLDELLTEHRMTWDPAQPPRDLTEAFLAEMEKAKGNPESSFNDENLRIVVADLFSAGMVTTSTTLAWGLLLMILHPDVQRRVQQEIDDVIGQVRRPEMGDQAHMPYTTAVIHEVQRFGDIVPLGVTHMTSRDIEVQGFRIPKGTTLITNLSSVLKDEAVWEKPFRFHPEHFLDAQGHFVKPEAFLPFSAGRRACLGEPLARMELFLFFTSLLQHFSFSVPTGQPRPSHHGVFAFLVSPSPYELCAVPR

Compound	IC50
CCOC[C@H]1[C@@H]2CNC[C@@]21c1ccc(Cl)c(Cl)c1 (relative stereo)	4000 nM
COC[C@@H]1[C@H]2CNC[C@]21c1ccc2ccccc2c1 (stereo in doubt)	> 4000 nM
CC(C)OC[C@@H]1[C@H]2CNC[C@]21c1ccc(Cl)c(Cl)c1 (stereo in doubt)	> 8000 nM
Clc1ccc([C@@]23CNC[C@@H]2[C@H]3COCC2CC2)cc1Cl (stereo in doubt)	1000 nM

Test system: not listed separately
Assay: Ratio of drug level in brain to blood in rat
Format: ADME, tissue-based
Conditions: read-out: BBR

Compound	Kp
Clc1ccc([C@@]23CNC[C@@H]2[C@H]3COCC2CC2)cc1Cl (stereo in doubt)	10

Test system: not listed separately
Assay: Half life in rat
Format: ADME, organism-based
Conditions: in vivo

Compound	half-life
Clc1ccc([C@@]23CNC[C@@H]2[C@H]3COCC2CC2)cc1Cl (stereo in doubt)	1 h

Biological target: Sodium-dependent dopamine transporter (Homo sapiens, UniProt Q01959)
Assay: Displacement of [3H]WIN-35428 from human recombinant DAT expressed in BacMam virus-transduced cells by scintillation proximity assay
Format: cell-based
Conditions: not given

Sequence of Sodium-dependent dopamine transporter (Q01959 whole entry): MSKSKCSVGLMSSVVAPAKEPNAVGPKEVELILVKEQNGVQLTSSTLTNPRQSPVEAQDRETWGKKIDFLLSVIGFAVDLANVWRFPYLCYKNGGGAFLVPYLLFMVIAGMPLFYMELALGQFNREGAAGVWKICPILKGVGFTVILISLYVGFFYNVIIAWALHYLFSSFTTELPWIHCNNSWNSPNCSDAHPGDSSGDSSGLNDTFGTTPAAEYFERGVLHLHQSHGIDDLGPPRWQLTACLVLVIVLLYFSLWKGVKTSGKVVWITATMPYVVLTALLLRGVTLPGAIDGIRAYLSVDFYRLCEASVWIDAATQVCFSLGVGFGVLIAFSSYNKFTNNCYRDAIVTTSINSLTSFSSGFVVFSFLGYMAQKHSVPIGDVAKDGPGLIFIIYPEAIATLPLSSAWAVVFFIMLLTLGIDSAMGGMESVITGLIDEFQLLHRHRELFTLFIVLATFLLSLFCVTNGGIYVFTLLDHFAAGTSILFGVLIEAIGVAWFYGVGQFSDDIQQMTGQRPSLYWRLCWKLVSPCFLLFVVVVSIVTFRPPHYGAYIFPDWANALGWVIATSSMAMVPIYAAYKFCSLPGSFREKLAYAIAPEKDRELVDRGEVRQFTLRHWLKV

Compound	Ki
CCOC[C@H]1[C@@H]2CNC[C@@]21c1ccc(Cl)c(Cl)c1 (relative stereo)	25.1 nM
COC[C@@H]1[C@H]2CNC[C@]21c1ccc2ccccc2c1 (stereo in doubt)	25.1 nM
CC(C)OC[C@@H]1[C@H]2CNC[C@]21c1ccc(Cl)c(Cl)c1 (stereo in doubt)	5.01 nM
Clc1ccc([C@@]23CNC[C@@H]2[C@H]3COCC2CC2)cc1Cl (stereo in doubt)	12.6 nM

Test system: not listed separately
Assay: Bioavailability in rat
Format: ADME, organism-based
Conditions: in vivo

Compound	bioavailability
Clc1ccc([C@@]23CNC[C@@H]2[C@H]3COCC2CC2)cc1Cl (stereo in doubt)	32%

Test system: Liver microsomes
Assay: (§4) Intrinsic clearance in human liver microsomes assessed per gram of protein at 0.5 uM after 30 mins by HPLC-MS/MS analysis
Format: ADME, Microsome
Conditions: microsomes, 0.5 h, 0.5 µM
Summary of the method: as §3

Compound	CL
Clc1ccc([C@@]23CNC[C@@H]2[C@H]3COCC2CC2)cc1Cl (stereo in doubt)	< 0.5 mL/min/g

Test system: not listed separately
Assay: as §4
Format: ADME, Microsome
Conditions: liver microsomes
Summary of the method: as §3

Compound	CLint scaled at 0.5 µM
COC[C@@H]1[C@H]2CNC[C@]21c1ccc2ccccc2c1 (stereo in doubt)	2.2 mL/min/kg
CC(C)OC[C@@H]1[C@H]2CNC[C@]21c1ccc(Cl)c(Cl)c1 (stereo in doubt)	1.4 mL/min/kg

Biological target: Cytochrome P450 2C19 (Homo sapiens, UniProt P33261)
Assay: Inhibition of human CYP2C19 by fluorescence assay
Format: ADME
Conditions: not given
Summary of the method: as §1

Sequence of Cytochrome P450 2C19 (P33261 whole entry): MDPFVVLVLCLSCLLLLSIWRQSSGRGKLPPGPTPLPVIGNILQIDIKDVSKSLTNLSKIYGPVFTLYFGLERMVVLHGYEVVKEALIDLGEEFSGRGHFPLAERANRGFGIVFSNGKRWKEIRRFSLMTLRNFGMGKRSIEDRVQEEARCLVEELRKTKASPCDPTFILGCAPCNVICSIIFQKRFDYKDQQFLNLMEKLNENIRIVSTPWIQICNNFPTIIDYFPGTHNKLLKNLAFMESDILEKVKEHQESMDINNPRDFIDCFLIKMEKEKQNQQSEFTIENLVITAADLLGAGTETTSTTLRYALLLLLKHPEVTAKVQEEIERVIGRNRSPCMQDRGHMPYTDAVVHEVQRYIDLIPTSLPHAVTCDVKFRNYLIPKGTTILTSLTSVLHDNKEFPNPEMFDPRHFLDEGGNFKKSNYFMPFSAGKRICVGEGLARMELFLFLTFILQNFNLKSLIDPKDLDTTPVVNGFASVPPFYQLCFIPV

Compound	IC50
CCOC[C@H]1[C@@H]2CNC[C@@]21c1ccc(Cl)c(Cl)c1 (relative stereo)	> 9000 nM
COC[C@@H]1[C@H]2CNC[C@]21c1ccc2ccccc2c1 (stereo in doubt)	> 4000 nM
CC(C)OC[C@@H]1[C@H]2CNC[C@]21c1ccc(Cl)c(Cl)c1 (stereo in doubt)	> 8000 nM
Clc1ccc([C@@]23CNC[C@@H]2[C@H]3COCC2CC2)cc1Cl (stereo in doubt)	3000 nM

Biological target: T1, Cytochrome P450 1A2 (Homo sapiens, UniProt P05177)
T1 sequence (P05177 whole entry): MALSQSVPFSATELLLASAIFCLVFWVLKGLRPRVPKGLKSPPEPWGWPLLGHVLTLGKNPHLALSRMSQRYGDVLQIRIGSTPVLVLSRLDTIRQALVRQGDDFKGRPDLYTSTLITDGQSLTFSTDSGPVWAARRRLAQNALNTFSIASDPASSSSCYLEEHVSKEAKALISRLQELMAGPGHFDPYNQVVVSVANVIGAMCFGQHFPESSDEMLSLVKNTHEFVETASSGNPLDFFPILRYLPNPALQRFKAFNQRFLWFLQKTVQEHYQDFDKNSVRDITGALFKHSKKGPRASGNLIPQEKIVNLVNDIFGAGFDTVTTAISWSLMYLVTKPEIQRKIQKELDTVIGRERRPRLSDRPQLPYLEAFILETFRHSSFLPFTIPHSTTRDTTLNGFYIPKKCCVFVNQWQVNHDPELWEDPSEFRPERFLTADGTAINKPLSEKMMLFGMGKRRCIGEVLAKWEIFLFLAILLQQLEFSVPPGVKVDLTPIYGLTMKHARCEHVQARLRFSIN
Assay: Inhibition of human CYP1A2 by fluorescence assay
Format: ADME
Conditions: not given
Summary of the method: as §1

Compound	IC50
CCOC[C@H]1[C@@H]2CNC[C@@]21c1ccc(Cl)c(Cl)c1 (relative stereo)	> 9000 nM
COC[C@@H]1[C@H]2CNC[C@]21c1ccc2ccccc2c1 (stereo in doubt)	900 nM
CC(C)OC[C@@H]1[C@H]2CNC[C@]21c1ccc(Cl)c(Cl)c1 (stereo in doubt)	> 8000 nM
Clc1ccc([C@@]23CNC[C@@H]2[C@H]3COCC2CC2)cc1Cl (stereo in doubt)	> 10000 nM

Test system: not listed separately
Assay: Blood clearance in rat
Format: ADME, organism-based
Conditions: not given

Compound	clearance
Clc1ccc([C@@]23CNC[C@@H]2[C@H]3COCC2CC2)cc1Cl (stereo in doubt)	72 mL/min/kg

Biological target: Sodium-dependent noradrenaline transporter (Homo sapiens, UniProt P23975)
Assay: Displacement of [3H]nisoxetine from human recombinant NET expressed in BacMam virus-transduced cells by scintillation proximity assay
Format: cell-based
Conditions: not given
Summary of the method: (§5)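 BacMam-transduced membranes in SPA format. SERT: 1 mg/mL beads, 6 μg/mL membranes, 3 nM [3H]citalopram. NET: 2 mg/mL beads, 40 μg/mL membranes, 10 nM [3H]nisoxetine. Incubated overnight at room temperature; pKi from pIC50 by Cheng-Prusoff.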

Sequence of Sodium-dependent noradrenaline transporter (P23975 whole entry): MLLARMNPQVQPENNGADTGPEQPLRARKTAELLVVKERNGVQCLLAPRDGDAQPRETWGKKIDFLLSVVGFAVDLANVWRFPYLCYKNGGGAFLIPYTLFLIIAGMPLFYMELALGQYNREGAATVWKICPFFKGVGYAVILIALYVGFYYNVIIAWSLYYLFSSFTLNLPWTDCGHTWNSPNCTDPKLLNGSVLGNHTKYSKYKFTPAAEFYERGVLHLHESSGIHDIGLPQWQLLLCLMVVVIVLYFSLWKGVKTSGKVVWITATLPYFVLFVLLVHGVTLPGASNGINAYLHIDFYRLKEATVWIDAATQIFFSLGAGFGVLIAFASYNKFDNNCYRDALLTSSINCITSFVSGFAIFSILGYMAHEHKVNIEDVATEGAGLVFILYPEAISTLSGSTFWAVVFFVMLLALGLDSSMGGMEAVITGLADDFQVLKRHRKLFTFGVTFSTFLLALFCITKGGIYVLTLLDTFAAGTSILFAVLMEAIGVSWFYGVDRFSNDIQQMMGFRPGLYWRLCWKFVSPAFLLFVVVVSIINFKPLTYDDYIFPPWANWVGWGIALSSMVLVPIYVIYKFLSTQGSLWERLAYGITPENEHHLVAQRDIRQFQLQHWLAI

Compound	Ki
CCOC[C@H]1[C@@H]2CNC[C@@]21c1ccc(Cl)c(Cl)c1 (relative stereo)	1.58 nM
COC[C@@H]1[C@H]2CNC[C@]21c1ccc2ccccc2c1 (stereo in doubt)	0.631 nM
CC(C)OC[C@@H]1[C@H]2CNC[C@]21c1ccc(Cl)c(Cl)c1 (stereo in doubt)	0.251 nM
Clc1ccc([C@@]23CNC[C@@H]2[C@H]3COCC2CC2)cc1Cl (stereo in doubt)	0.631 nM

Biological target: Sodium-dependent serotonin transporter (Homo sapiens, UniProt P31645)
Assay: Displacement of [3H]citalopram from human recombinant SERT expressed in BacMam virus-transduced cells by scintillation proximity assay
Format: cell-based
Conditions: not given
Summary of the method: as §5

Sequence of Sodium-dependent serotonin transporter (P31645 whole entry): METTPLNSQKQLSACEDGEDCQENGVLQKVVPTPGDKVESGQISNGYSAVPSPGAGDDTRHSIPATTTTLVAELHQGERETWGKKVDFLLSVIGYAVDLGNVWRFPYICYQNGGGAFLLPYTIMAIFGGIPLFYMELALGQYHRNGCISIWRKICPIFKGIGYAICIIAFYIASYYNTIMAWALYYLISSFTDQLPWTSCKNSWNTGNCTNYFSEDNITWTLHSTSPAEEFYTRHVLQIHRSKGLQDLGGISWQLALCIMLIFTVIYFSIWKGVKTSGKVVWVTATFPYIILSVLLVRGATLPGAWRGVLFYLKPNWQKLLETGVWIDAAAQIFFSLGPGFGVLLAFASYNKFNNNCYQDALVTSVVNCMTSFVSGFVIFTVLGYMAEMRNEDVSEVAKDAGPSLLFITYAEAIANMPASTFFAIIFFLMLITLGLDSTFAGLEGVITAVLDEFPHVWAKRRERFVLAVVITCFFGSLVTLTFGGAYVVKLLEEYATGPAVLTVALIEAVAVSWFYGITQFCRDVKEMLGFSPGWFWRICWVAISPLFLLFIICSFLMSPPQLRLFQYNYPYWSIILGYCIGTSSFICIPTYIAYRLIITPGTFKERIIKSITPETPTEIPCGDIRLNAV

Compound	Ki
CCOC[C@H]1[C@@H]2CNC[C@@]21c1ccc(Cl)c(Cl)c1 (relative stereo)	0.398 nM
COC[C@@H]1[C@H]2CNC[C@]21c1ccc2ccccc2c1 (stereo in doubt)	0.0794 nM
CC(C)OC[C@@H]1[C@H]2CNC[C@]21c1ccc(Cl)c(Cl)c1 (stereo in doubt)	0.126 nM
Clc1ccc([C@@]23CNC[C@@H]2[C@H]3COCC2CC2)cc1Cl (stereo in doubt)	0.316 nM

Biological target: Cytochrome P450 3A4 (Homo sapiens, UniProt P08684)
Assay: Inhibition of human CYP3A4 by fluorescence assay
Conditions: not given

Sequence of Cytochrome P450 3A4 (P08684 whole entry): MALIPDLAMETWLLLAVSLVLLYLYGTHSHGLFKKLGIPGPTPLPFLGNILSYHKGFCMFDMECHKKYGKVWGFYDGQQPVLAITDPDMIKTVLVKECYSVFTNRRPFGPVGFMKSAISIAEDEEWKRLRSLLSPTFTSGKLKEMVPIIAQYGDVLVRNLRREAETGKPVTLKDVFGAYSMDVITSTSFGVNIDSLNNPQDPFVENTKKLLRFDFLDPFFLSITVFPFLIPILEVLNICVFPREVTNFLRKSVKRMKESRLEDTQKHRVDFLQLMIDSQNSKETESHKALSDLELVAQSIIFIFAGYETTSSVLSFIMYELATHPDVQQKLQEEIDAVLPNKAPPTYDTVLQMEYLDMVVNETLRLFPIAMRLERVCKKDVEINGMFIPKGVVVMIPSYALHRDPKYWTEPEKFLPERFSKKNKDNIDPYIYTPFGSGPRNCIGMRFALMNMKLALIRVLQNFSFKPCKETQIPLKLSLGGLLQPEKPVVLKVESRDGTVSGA

Compound	IC50
CCOC[C@H]1[C@@H]2CNC[C@@]21c1ccc(Cl)c(Cl)c1 (relative stereo)	> 9000 nM
COC[C@@H]1[C@H]2CNC[C@]21c1ccc2ccccc2c1 (stereo in doubt)	> 4000 nM
CC(C)OC[C@@H]1[C@H]2CNC[C@]21c1ccc(Cl)c(Cl)c1 (stereo in doubt)	> 8000 nM
Clc1ccc([C@@]23CNC[C@@H]2[C@H]3COCC2CC2)cc1Cl (stereo in doubt)	> 10000 nM

Test system: not listed separately
Assay: Fraction unbound in rat brain
Format: ADME, tissue-based
Conditions: brain

Compound	fraction unbound
Clc1ccc([C@@]23CNC[C@@H]2[C@H]3COCC2CC2)cc1Cl (stereo in doubt)	0.001
